Assay [1] is described as follows: Antiinflammatory activity in human macrophages assessed as inhibition of LPS-induced IL8 release at 100 uM preincubated for 30 mins before LPS-challenge measured after 24 hrs post challenge by ELISA (reference value: 7.86 +/-0.17 ng/ml). It counts as functional, Macrophage. The method in brief:
(§1)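 Human blood PBMC-derived macrophages were used after 10 days of culture. Purity >95% (esterase, CD14, morphology). Cells were pretreated 30 min at 37 °C with compound, then given 100 ng/mL LPS (S. enteritidis) for 24 h. TNFα, IL-1β and IL-8 in conditioned medium were measured by ELISA. Working solutions were endotoxin-tested by LAL (<3 pg/mL).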
On the technique in general: In an ELISA, binding on a coated surface is turned into a signal by an enzyme label.

In assay [2] the target is T1, Peroxisome proliferator-activated receptor gamma (Mus musculus) (UniProt P37238).
T1 sequence (whole entry): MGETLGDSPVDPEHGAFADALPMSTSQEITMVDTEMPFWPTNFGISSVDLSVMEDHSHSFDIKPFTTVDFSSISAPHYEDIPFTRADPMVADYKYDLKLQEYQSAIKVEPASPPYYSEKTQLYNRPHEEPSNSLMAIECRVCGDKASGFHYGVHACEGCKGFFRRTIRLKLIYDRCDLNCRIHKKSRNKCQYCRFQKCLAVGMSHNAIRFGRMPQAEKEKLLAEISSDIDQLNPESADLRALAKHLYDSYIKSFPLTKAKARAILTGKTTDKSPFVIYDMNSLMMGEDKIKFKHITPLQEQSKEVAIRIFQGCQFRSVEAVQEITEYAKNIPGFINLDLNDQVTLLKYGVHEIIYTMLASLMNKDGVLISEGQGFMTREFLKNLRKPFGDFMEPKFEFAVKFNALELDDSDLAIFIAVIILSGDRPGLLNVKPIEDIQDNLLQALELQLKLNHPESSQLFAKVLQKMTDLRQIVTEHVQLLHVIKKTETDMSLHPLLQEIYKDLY
Kind of assay: Induction of PPAR-gamma promoter activity in LPS-stimulated mouse CMT93 cells at 10 uM preincubated for 30 mins before LPS-challenge measured after 6 hrs post challenge by luciferase reporter gene assay. It counts as cell-based. An outline of the steps:
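CMT-93 cells (1×10⁵/well) were transfected with an NF-κB or PPRE luciferase reporter plus CMV-β-Gal. At 24 h they were treated with compound for 30 min, then with 100 ng/mL LPS for 6 h. Cells were lysed in Tris/EDTA/DTT/Triton buffer and supernatant luciferase was read by luminometer. Results are fold over untreated cells.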
(In general: A reporter such as luciferase makes a cellular process visible.)

A short description of assay [3]: Antiinflammatory activity in human macrophages assessed as inhibition of LPS-induced TNFalpha release at 1 uM preincubated for 30 mins before LPS-challenge measured after 24 hrs post challenge by ELISA (reference value: 1682 +/-190 ng/ml). It counts as functional, Macrophage. An outline of the steps:
as §1

Assay [4] can be described thus: Antiinflammatory activity in human macrophages assessed as inhibition of LPS-induced IL8 release at 10 '-3 uM preincubated for 30 mins before LPS-challenge measured after 24 hrs post challenge by ELISA (reference value: 7.86 +/-0.17 ng/ml). It is filed as functional, Macrophage. The method in brief: as §1
Assay [5] concerns Macrophage. The experiment in a line: Antiinflammatory activity in human macrophages assessed as inhibition of LPS-induced IL8 mRNA transcript accumulation at 10 uM preincubated for 30 mins before LPS-challenge measured after 24 hrs post challenge by quantitative PCR analysis. It counts as functional, cell-based. An outline of the steps:
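Monocyte-derived human macrophages were pretreated with 10 µM compound, then stimulated with LPS for 24 h. RNA was extracted and TNFα and IL8 transcripts were quantified by real-time RT-PCR with UPL probes. GAPDH served as reference gene.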

The nature of assay [6]: Antiinflammatory activity in human macrophages assessed as inhibition of LPS-induced IL8 release at 5 uM preincubated for 30 mins before LPS-challenge measured after 24 hrs post challenge by ELISA (reference value: 7.86 +/-0.17 ng/ml). It is filed as functional, Macrophage. The method in brief: as §1
In assay [7] the test system is Macrophage. Kind of assay: Antiinflammatory activity in human macrophages assessed as inhibition of LPS-induced increase in IL8 level at 10 uM preincubated for 30 mins before LPS-challenge measured after 24 hrs post challenge by ELISA in presence of PPAR-gamma antagonist PD68235. It counts as functional, cell-based. An outline of the steps:
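Human macrophages were pre-exposed to 20 µM PPARγ antagonist PD68235 alongside 10 µM compound, then challenged with 100 ng/mL LPS. After 24 h, IL8 protein in conditioned medium was measured by ELISA.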

In assay [8] the test system is Macrophage. Kind of assay: Antiinflammatory activity in human macrophages assessed as inhibition of LPS-induced IL-1beta release at 10 uM preincubated for 30 mins before LPS-challenge measured after 24 hrs post challenge by ELISA. It is filed as functional, cell-based. An outline of the steps:
as §1

Assay [9] in a line: Antiinflammatory activity in human macrophages assessed as inhibition of LPS-induced TNFalpha release at 10 uM preincubated for 30 mins before LPS-challenge measured after 24 hrs post challenge by ELISA (reference value: 1682 +/-190 ng/ml). It is filed as functional, Macrophage. The method in brief:
as §1

Assay [10] in a line: Antiinflammatory activity in human macrophages assessed as inhibition of LPS-induced IL8 release at 10 uM preincubated for 30 mins before LPS-challenge measured after 24 hrs post challenge by ELISA (reference value: 7.86 +/-0.17 ng/ml). It is filed as functional, Macrophage. The method in brief:
as §1

The nature of assay [11]: Antiinflammatory activity in human macrophages assessed as inhibition of LPS-induced TNFalpha release at 100 uM preincubated for 30 mins before LPS-challenge measured after 24 hrs post challenge by ELISA (reference value: 1682 +/-190 ng/ml). It counts as functional, Macrophage. The method in brief: as §1
Assay [12] concerns Macrophage. The experiment in a line: Antiinflammatory activity in human macrophages assessed as inhibition of LPS-induced TNFalpha release at 10 uM preincubated for 30 mins before LPS-challenge measured after 24 hrs post challenge by ELISA. It is filed as functional, cell-based. The method in brief:
as §1

Assay [13] concerns Macrophage. The experiment in a line: Antiinflammatory activity in human macrophages assessed as inhibition of LPS-induced increase in TNFalpha mRNA transcript at 10 uM preincubated for 30 mins before LPS-challenge measured after 24 hrs post challenge by quantitative PCR analysis in presence of PPAR-gamma antagonist PD68235. It is filed as functional, cell-based.
Assay [14] is described as follows: Antiinflammatory activity in human macrophages assessed as inhibition of LPS-induced IL8 release at 10 '-2 uM preincubated for 30 mins before LPS-challenge measured after 24 hrs post challenge by ELISA (reference value: 7.86 +/-0.17 ng/ml). It counts as functional, Macrophage. An outline of the steps: as §1

Structures are written as SMILES. Activity calls are given as the source filed them. The rule behind the calls is not given here.

`C[n+]1ccc(C(=O)O)c(O)c1.[Cl-]`: the Activity was determined as 4.43 ng/mL in [1]; 1651 ng/mL in assay [3]; 7.98 ng/mL in assay [4]; 7.34 ng/mL in assay [6]; 1084 ng/mL in assay [9]; 5.4 ng/mL in assay [10]. For the same compound, the figures for the Activity in assay [11] and in assay [14] were 1069 ng/mL and 7.56 ng/mL, respectively. In assay [2], the outcome was Active. For the same compound, the inhibition entry in the assay on Macrophage [5], in the assay with Macrophage [7], in the assay with Macrophage [8] and with Macrophage [12] was “Active” in each case. In addition, the inhibition result in the assay on Macrophage [13] was “inactive”.

(Values after ChEMBL document CHEMBL2331391, “Peroxisome proliferator-activated receptor-γ mediates the anti-inflammatory effect of 3-hydroxy-4-pyridinecarboxylic acid derivatives: synthesis and biological evaluation” (Eur J Med Chem, 2013).)
